In brackets after ≈: the same amount, converted by molar mass.
How the values were obtained:
[1] = Inhibition of Mycobacterium tuberculosis NDH-2 by UV spectrophotometry
How it was run: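 Purified Mtb NDH-2 at 1 nM in 50 mM Hepes-NaOH pH 7.5 with 100 mM NaCl, 0.008% Brij-35 and 300 μM NADH; reaction started with 50 μM menadione, run 1 h at 37 °C. NADH oxidation followed as fall in absorbance at 340 nm. Screening at 20 μM, then concentration-response for IC50.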

[2] = test system: Mycobacterium tuberculosis; assay: Antimycobacterial activity against Mycobacterium tuberculosis assessed as growth inhibition after 5 days by MABA/resazurin assay; type: functional; conditions: 120 h
[3] = Fraction unbound in plasma at 20 uM after 18 hrs by equilibrium dialysis method; type: ADME, cell-free
[4] = Partition coefficient, log D of the compound; type: physicochemical; conditions: octanol/water
[5] = Solubility of the compound in 0.1 M phosphate buffer after 24 hrs by UV/MS analysis; type: physicochemical
How it was run: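 Solubility measured in presence of 2% (v/v) DMSO.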

Saccharomyces cerevisiae = assay: Antimicrobial activity against Saccharomyces cerevisiae; type: organism-based
[6] = Toxicity in RBC assessed as hemolysis; type: cell-based; conditions: erythrocyte
[7] = Intrinsic clearance in mouse microsomes assessed per mg protein at 100 uM by HPLC analysis; type: ADME, Microsome

Cn1ccc(-c2cc(Nc3ccc4nc(-c5ccc(F)cc5)cc(N)c4c3)nc(N)n2)n1
IC50 [1]: 1380 nM
MIC [2]: 53.1 µM (≈ 22.6 µg/mL)

Cc1cccc(-c2cc(Nc3ccc4nc(-c5ccc(F)cc5)cc(N)c4c3)nc(N)n2)c1
fraction unbound at 18 h, 20 µM [3]: 0.0144
IC50 [1]: 96 nM
logD [4]: 3.18
solubility at 24 h [5]: 70 µM (≈ 30.6 µg/mL)
MIC (Saccharomyces cerevisiae): > 32 µg/mL
MHC [6]: > 32 µg/mL
MIC [2]: < 0.81 µM

Cc1cccc(-c2cc(Nc3ccc4nccc(N)c4c3)nc(N)n2)c1
IC50 [1]: 10800 nM
MIC [2]: 48.9 µM (≈ 16.7 µg/mL)

COc1ccccc1-c1cc(Nc2ccc3nc(-c4ccc(F)cc4)cc(N)c3c2)nc(N)n1
IC50 [1]: < 620 nM
MIC [2]: 4.42 µM (≈ 2 µg/mL)

CC(C)c1cc(Nc2ccc3nc(-c4ccc(F)cc4)cc(N)c3c2)nc(N)n1
IC50 [1]: 1470 nM
MIC [2]: 7.28 µM (≈ 2.83 µg/mL)

Cc1cc(Nc2ccc3nc(-c4ccc(F)cc4)cc(N)c3c2)nc(N)n1
IC50 [1]: 601 nM
MIC [2]: 22.2 µM (≈ 8 µg/mL)

CCc1cc(Nc2ccc3nc(-c4ccc(F)cc4)cc(N)c3c2)nc(N)n1
IC50 [1]: 2400 nM
MIC [2]: 15.1 µM (≈ 5.66 µg/mL)

Nc1nc(Nc2ccc3nc(-c4ccc(F)cc4)cc(N)c3c2)cc(-c2ccc(C(F)(F)F)cc2)n1
IC50 [1]: 81 nM
logD [4]: 2.16
microsomal CLint at 100 µM [7]: < 4 µL/min/mg
solubility at 24 h [5]: 2450 µM (≈ 1200 µg/mL)
MIC (Saccharomyces cerevisiae): > 32 µg/mL
MHC [6]: > 32 µg/mL
MIC [2]: 2.88 µM (≈ 1.41 µg/mL)

Nc1nc(Nc2ccc3nc(-c4ccc(F)cc4)cc(N)c3c2)cc(-c2ccccc2F)n1
IC50 [1]: 187 nM
MIC [2]: 3.21 µM (≈ 1.41 µg/mL)

Nc1nc(Nc2ccc3nc(-c4ccc(F)cc4)cc(N)c3c2)cc(-c2ccc(F)cc2)n1
fraction unbound at 18 h, 20 µM [3]: 0.0249
IC50 [1]: 53 nM
logD [4]: 3.06
solubility at 24 h [5]: 12 µM (≈ 5.29 µg/mL)
MIC (Saccharomyces cerevisiae): > 32 µg/mL
MHC [6]: > 32 µg/mL
MIC [2]: 1.14 µM (≈ 0.502 µg/mL)

Nc1nc(Nc2ccc3nc(-c4ccc(F)cc4)cc(N)c3c2)cc(-c2ccc(Cl)cc2)n1
fraction unbound at 18 h, 20 µM [3]: 0.008
IC50 [1]: 43 nM
logD [4]: 3
microsomal CLint at 100 µM [7]: 13.4 µL/min/mg
solubility at 24 h [5]: 6 µM (≈ 2.74 µg/mL)
MIC (Saccharomyces cerevisiae): > 32 µg/mL
MHC [6]: > 32 µg/mL
MIC [2]: 1.91 µM (≈ 0.873 µg/mL)

Cc1cc(Nc2ccc3nc(C)ccc3c2)nc(C)n1
IC50 [1]: > 100000 nM
MIC [2]: > 121 µM

Nc1nc(Nc2cnc3ccccc3c2)cc(-c2cccc(Cl)c2)n1
IC50 [1]: 5770 nM
MIC [2]: > 73 µM

Nc1nc(Nc2cnc3ccccc3c2)cc(-c2ccc(C(F)(F)F)cc2)n1
IC50 [1]: 2050 nM
MIC [2]: 66.6 µM (≈ 25.4 µg/mL)

COc1cccc(-c2cc(N)c3cc(Nc4cc(-c5ccc(Cl)cc5)nc(N)n4)ccc3n2)c1
IC50 [1]: < 260 nM
MIC [2]: 2.13 µM (≈ 0.999 µg/mL)

Nc1nc(Nc2ccc3nc(-c4ccc(F)cc4)cc(N)c3c2)cc(-c2ccccc2)n1
IC50 [1]: 73 nM
MIC [2]: 1.67 µM (≈ 0.706 µg/mL)

Nc1nc(Nc2ccc3nc(-c4ccc(F)cc4)cc(N)c3c2)cc(-c2cccc(Cl)c2)n1
IC50 [1]: 50 nM
logD [4]: 3.06
solubility at 24 h [5]: 15 µM (≈ 6.85 µg/mL)
MIC (Saccharomyces cerevisiae): > 32 µg/mL
MHC [6]: > 32 µg/mL
MIC [2]: 2.19 µM (≈ 1 µg/mL)

Nc1nc(Nc2ccc3nc(-c4ccc(F)cc4)cc(N)c3c2)cc(-c2ccccn2)n1
IC50 [1]: 133 nM
MIC [2]: 9.45 µM (≈ 4 µg/mL)
